Rows were chosen to be rich in hits. Some 3.9% of all compounds tested hit in one or more screens of this group.
OX1R antag-1 – blocks the human orexin 1 receptor; O43613; CHO/OX1R cells, Fluo-8 calcium fluorescence, orexin A; inhibition, % at 5 µM; 330,000 tested, 0.43% active;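 active = inhibition above its plate's threshold, mean inhibition of all tested compounds on the plate plus 3 SD, cut at about 37% in these data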
Target sequence (O43613 whole entry, looked up): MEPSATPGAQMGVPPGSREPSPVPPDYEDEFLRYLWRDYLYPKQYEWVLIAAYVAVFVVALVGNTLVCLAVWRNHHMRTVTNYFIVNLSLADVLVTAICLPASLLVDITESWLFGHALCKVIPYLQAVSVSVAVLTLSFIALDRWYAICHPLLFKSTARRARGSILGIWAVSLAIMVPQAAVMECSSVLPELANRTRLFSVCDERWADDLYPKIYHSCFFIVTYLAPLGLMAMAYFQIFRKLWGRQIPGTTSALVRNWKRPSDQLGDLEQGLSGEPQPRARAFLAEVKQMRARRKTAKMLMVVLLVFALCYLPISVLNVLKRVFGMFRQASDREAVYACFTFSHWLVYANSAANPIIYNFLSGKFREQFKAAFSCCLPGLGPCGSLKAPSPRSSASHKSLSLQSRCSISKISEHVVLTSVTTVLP
TAAR1 antagonist – antagonists of human TAAR1; Q96RJ0; CHO RD-HGA16 TAAR1, Fluo-8 calcium fluorescence, antagonist; inhibition, % at 3 µM; 360,000 tested, 1.5% active; AID 624466;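 active = inhibition above a per-plate cutoff, the mean inhibition of test compounds on that plate plus 3 SD, cut at about 49% in these data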
Target sequence (Q96RJ0 whole entry, looked up): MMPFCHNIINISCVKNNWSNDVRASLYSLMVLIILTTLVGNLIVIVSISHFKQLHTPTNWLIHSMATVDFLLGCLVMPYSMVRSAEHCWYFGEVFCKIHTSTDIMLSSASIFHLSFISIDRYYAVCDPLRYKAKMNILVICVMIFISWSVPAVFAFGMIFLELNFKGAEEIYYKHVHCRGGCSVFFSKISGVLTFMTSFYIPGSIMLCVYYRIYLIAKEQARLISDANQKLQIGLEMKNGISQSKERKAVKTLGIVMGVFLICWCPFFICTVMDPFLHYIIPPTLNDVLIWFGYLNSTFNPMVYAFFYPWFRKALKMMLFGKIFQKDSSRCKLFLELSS
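Test system – hTAAR1-expressing CHO RD-HGA16 cells, Gα16-coupled · Reagent – β-PEA at EC80 concentration, post-compound challenge · Compound dosing – 3 µM, single point · Timing – 140 s kinetic read after compound, 140 s after agonist · Detection – Fluo-8 intracellular calcium dye fluorescence, real-time kinetic reads · Control set – DMSO and EC80 PEA controls · Repeats – n of 1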
TAAR1 agonist – agonists of human TAAR1. activation, % at 3 µM. CHO RD-HGA16 TAAR1, Fluo-8 calcium fluorescence; vehicle wells 0%, saturating PEA agonist 100%. AID 624467. Q96RJ0. 360,000 tested, 0.99% active;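 active = activation above the mean activation of all test compounds in the run plus 3 SD, cut at about 38% in these data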
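System: CHO RD-HGA16 cells carrying human TAAR1 plus Gα16; Incubation: 17-24 h seeding, 75 min 37 °C dye, 30 min RT; Measured by: Fluo-8 fluorescence, 5 s baseline then 140 s kinetic read; Control set: DMSO and PEA EC100; Replication: single well for each compound.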
CHO parental Ca – counter-screen: ATP calcium response change in parental CHO cells; parental CHO-K1, ATP-induced calcium, Fluo-8 fluorescence; inhibition, % at 5.6 µM; 330,000 tested, 0.63% active; AID 463079;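 active = inhibition above that plate's mean sample inhibition plus 3 SD, cut at about 26% in these data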
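Assay system: untransfected parental CHO cell line. Also added: ATP agonist challenge. Dosing: one dose, 5.6 µM nominal. Measured by: Fluo-8 fluorescence. Read-out: % inhibition. Benchmarks: ATP wells versus no-ATP DMSO wells. Repeats: no replicates.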
OX1R antag-2 – antagonists of human orexin 1 receptor (OX1R); inhibition, % at 6.6 µM; 330,000 tested, 1.8% active; AID 485270; OX1R-expressing cells, FRET antagonist read-out; O43613; in the data active = inhibition mostly above about 38%, no sharp cut-off; inactive = mostly below about 40%
TAAR1 nonsel count – nonselective antagonist in TAAR1 antagonist counter-screen. shares compounds with TAAR1 antagonist. counterscreen cell line, calcium fluorescence, antagonist mode. inhibition, % at 3 µM. 2,400 tested, 77% active; in the data active = inhibition above about 22%;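 note: CHO-Ga16 host cells stimulated with ATP at an EC80 level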
TAAR1 ant conf – confirmation of human TAAR1 antagonists. inhibition, % at 3 µM. AID 651785. shares compounds with TAAR1 antagonist. 2,400 tested, 40% active. TAAR1-expressing cells, fluorescence antagonist read-out; in the data active = inhibition above about 49%;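 note: CHO-Ga16 host cells challenged with agonist PEA near its EC80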
Ga16 nonsel ag – nonselective Ga16 agonist in TAAR1 antagonist counter-screen | Ga16-expressing cells, calcium fluorescence, agonist counterscreen | shares compounds with TAAR1 antagonist | activation, % at 3 µM | 2,400 tested, 18% active; in the data active = activation above about 12%
TAAR1 ag count – TAAR1 agonism, antagonist counter-screen; shares compounds with TAAR1 antagonist; hTAAR1 cell line, fluorescence activation, agonist mode; activation, % at 3 µM; 2,400 tested, 2% active; in the data active = activation above about 37%;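 note: CHO cells stably expressing TAAR1 with calcium dye readout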
Of the large screens only hits and unclear results are named; the others gave an inactive call (follow-up assays come after a bar, where shown).

O=C(Nc1cccc(S(=O)(=O)NC2=NCCCCC2)c1)c1cc(-c2ccccc2)nc2ccccc12	TAAR1 antagonist 63 | TAAR1 nonsel count 28 | TAAR1 ant conf 50 | Ga16 nonsel ag inactive | TAAR1 ag count inactive
CC(=O)Nc1cccc(-c2ccnc3c2CC(C)(C(=O)NCc2ccc(F)c(F)c2)O3)c1 (stereo unspecified)	none (no result: OX1R antag-1, CHO parental Ca, OX1R antag-2)
COC(=O)[C@]12CCCCC=C1N(Cc1ccc3c(c1)OCO3)C(=O)[C@H](CC(=O)N1CCSCC1)C2	TAAR1 antagonist 67.0 (no result: OX1R antag-1, CHO parental Ca, OX1R antag-2) | TAAR1 nonsel count 26.0 | TAAR1 ant conf inactive | Ga16 nonsel ag inactive | TAAR1 ag count inactive
O=C(Nc1nccs1)c1cn(-c2ccccc2)nc1-c1ccccc1	TAAR1 antagonist 71.8 | TAAR1 nonsel count inactive | TAAR1 ant conf inactive | Ga16 nonsel ag inactive | TAAR1 ag count inactive
O=C1c2ccccc2C(=O)N1Cc1ccco1	none
CCC1CN(C(=O)N2CCC(C(=O)NCCc3ccccc3OC)CC2)c2ccccc2O1 (stereo unspecified)	TAAR1 antagonist 75 | TAAR1 nonsel count 29 | TAAR1 ant conf 54 | Ga16 nonsel ag inactive | TAAR1 ag count inactive
O=C(c1cc(-c2cccc3ccccc23)nc2ccccc12)N1CCN(CCO)CC1	TAAR1 antagonist 54 | TAAR1 nonsel count 28 | TAAR1 ant conf inactive | Ga16 nonsel ag inactive | TAAR1 ag count inactive
Cc1nn(-c2ccccc2)c(Cl)c1C(=O)NCC(=O)O	none
COc1ccc(NC(=O)c2sccc2OS(=O)(=O)N(C)C)cc1	none
Cc1ccc(C(=O)OCC(=O)NCCc2ccccc2)cc1C	none
COC(=O)[C@]12CCCCC=C1N(CCc1ccc(OC)c(OC)c1)C(=O)[C@H](CC(=O)NCC1CCCCC1)C2	none (no result: OX1R antag-1, CHO parental Ca, OX1R antag-2)
O=C(CSc1nc(-c2ccccc2)nc2ccc(F)cc12)Nc1cccc(C(=O)O)c1	TAAR1 antagonist 62.7 | TAAR1 nonsel count 31.1 | TAAR1 ant conf 48.8 | Ga16 nonsel ag inactive | TAAR1 ag count inactive
COc1ccc(CN(C)CC(=O)Nc2cccc(S(=O)(=O)N3CCCC3)c2)cc1F	TAAR1 antagonist 63.8 | TAAR1 nonsel count inactive | TAAR1 ant conf inactive | Ga16 nonsel ag inactive | TAAR1 ag count inactive
CC(=O)c1cccc(NC(=O)COC(=O)[C@@H](NC(=O)OCc2ccccc2)C(C)C)c1	TAAR1 antagonist 60 | TAAR1 nonsel count 30 | TAAR1 ant conf 50 | Ga16 nonsel ag inactive | TAAR1 ag count inactive
COc1cccc(N(C(=O)c2snc(C(N)=O)c2N)C(C(=O)NCC2CCCO2)c2cccs2)c1 (stereo unspecified)	none
COc1ccc(-c2c(C(=O)c3ccc(Br)cc3)[nH]c(N)c2C(=O)c2ccccc2)cc1OC	TAAR1 antagonist 60 (no result: OX1R antag-1, CHO parental Ca, OX1R antag-2) | TAAR1 nonsel count inactive | TAAR1 ant conf inactive | Ga16 nonsel ag inactive | TAAR1 ag count inactive
COC(=O)C1=CCCCC(O)=C1C(=O)OC	none (no result: OX1R antag-1, CHO parental Ca, OX1R antag-2)
CC(=O)Nc1sc(N/N=C/c2ccc(C)cc2)nc1-c1ccc(C)cc1	TAAR1 antagonist 53.2 | TAAR1 nonsel count inactive | TAAR1 ant conf inactive | Ga16 nonsel ag inactive | TAAR1 ag count inactive
O=C(NCC(=O)N1CCCCCCC1)c1ccc(Cl)c(Cl)c1	none (no result: OX1R antag-1, CHO parental Ca, OX1R antag-2)
COc1cc(-c2cc(C(=O)Nc3cccc(S(=O)(=O)N(C)C)c3)c3ccccc3n2)cc(OC)c1OC	TAAR1 antagonist 54 | TAAR1 nonsel count 34 | TAAR1 ant conf 49 | Ga16 nonsel ag inactive | TAAR1 ag count inactive
CCOC(=O)c1ccc(NC(=O)CN(C)S(=O)(=O)c2ccc(Br)s2)cc1	TAAR1 antagonist 85.1 | TAAR1 nonsel count 38.3 | TAAR1 ant conf inactive | Ga16 nonsel ag inactive | TAAR1 ag count inactive
COc1ccc(Nc2nc(-c3cccs3)nc3ccccc23)cc1S(=O)(=O)N1CCOCC1	TAAR1 antagonist 70.6 | TAAR1 nonsel count 30.5 | TAAR1 ant conf 49.3 | Ga16 nonsel ag inactive | TAAR1 ag count inactive
Cc1ccc(N(Cc2cc3ccc(C)cc3[nH]c2=O)C(=O)c2ccco2)c(C)c1	TAAR1 antagonist 104 | TAAR1 nonsel count inactive | TAAR1 ant conf inactive | Ga16 nonsel ag inactive | TAAR1 ag count inactive
O=C(c1ccccc1)N1CCN(c2ccc([N+](=O)[O-])cc2-n2cccc2)CC1	none
CC(C)(C)NC(=O)CCN(/N=C/c1ccccc1O)C1=NS(=O)(=O)c2ccccc21	TAAR1 antagonist 59 | TAAR1 nonsel count 25 | TAAR1 ant conf inactive | Ga16 nonsel ag 12 | TAAR1 ag count inactive
CC1CCCCN1S(=O)(=O)c1cc2c(=O)nc3ccccn3c2cc1Cl (stereo unspecified)	none (no result: OX1R antag-1, CHO parental Ca, OX1R antag-2)
Cc1cc(C(=O)CN2C(=O)NC(C)(c3cc(F)ccc3F)C2=O)c(C)n1C1CC1 (stereo unspecified)	none
O=C(Cc1ccccc1)NS(=O)(=O)c1ccccc1	none (no result: OX1R antag-1, CHO parental Ca, OX1R antag-2)
O=C(COc1ccccc1)Nc1cccc(-c2nc3cc4ccccc4cc3[nH]2)c1	TAAR1 antagonist 69.0 | TAAR1 nonsel count 37.6 | TAAR1 ant conf 58.8 | Ga16 nonsel ag inactive | TAAR1 ag count inactive
Cc1noc(C)c1CN1C(=O)NC2(CCc3ccccc3C2)C1=O (stereo unspecified)	none
CCN(c1ccccc1)S(=O)(=O)c1ccc(Cl)c(C(=O)OCC(=O)c2[nH]c(C)c(C(C)=O)c2C)c1	TAAR1 antagonist 63 | TAAR1 nonsel count inactive | TAAR1 ant conf inactive | Ga16 nonsel ag inactive | TAAR1 ag count inactive
C[C@@H]1CN(c2ccc(N3CCN(C(=O)OC(C)(C)C)C[C@H]3C)cc2C#N)CCN1Cc1ccccc1	none (no result: OX1R antag-1, CHO parental Ca, OX1R antag-2)
COc1ccc([C@@H]2CC=C(C(=O)O)[C@H](c3ccc(F)cc3)N2S(=O)(=O)c2ccccc2C)cc1	none
COc1ccccc1OCC(=O)N1CCN(S(=O)(=O)c2ccc(Cl)cc2)CC1	none (no result: OX1R antag-1, CHO parental Ca, OX1R antag-2)
c1cncc(Nc2nc(-c3cccnc3)cs2)c1	none
O=C(Nc1cccc(Cl)c1)Nc1nccs1	none
Cc1cc[n+](CC(=O)c2ccc3c(c2)OCCO3)cc1	none
OC[C@@H]1CN(Cc2cccc(C(F)(F)F)c2)C[C@H](n2cnc3c(NCc4ccco4)ncnc32)O1	TAAR1 antagonist 74 (no result: OX1R antag-1, CHO parental Ca, OX1R antag-2) | TAAR1 nonsel count 23 | TAAR1 ant conf inactive | Ga16 nonsel ag inactive | TAAR1 ag count inactive

Bioassay records: PubChem, The Scripps Research Institute Molecular Screening Center
